EphB4 ephrin blk = blocks human EphB4 binding to ephrin-B2. 97,000 tested, 0.15% active. EphB4 LBD / TNYL-RAW-Alexa532 peptide, fluorescence polarization. inhibition, % at 7 µM. P54760;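 active = inhibition above the screen-wide mean inhibition plus 3 SD, cut at about 15% in these data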;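 note: 0% = DMSO wells and 100% = excess unlabeled TNYL-RAW peptide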
Rev-RRE block = HIV Rev-RRE protein-RNA interaction inhibition; P05866; AID 704; Rev peptide-RRE RNA binding, FRET; 97,000 tested, 0.79% active; inhibition, % at 8 µM;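 active = inhibition above the screen-wide mean plus 3 SD, cut at about 35% in these data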;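 note: 0% = median DMSO wells and 100% = median Neomycin B control wells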
Target sequence (P05866 whole entry, looked up): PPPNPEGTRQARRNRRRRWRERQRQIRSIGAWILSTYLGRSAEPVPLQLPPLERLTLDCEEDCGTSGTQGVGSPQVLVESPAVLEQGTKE
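Test system: labelled RRE RNA duplex and labelled Rev peptide. Times: 5 min compound–RNA preincubation, then 15 min with peptide, 25 °C. Doses: single-dose 8 µM. Measured by: FRET, excitation 480 nm, emission 540 nm donor and 671 nm acceptor. Measure: % inhibition of FRET ratio versus controls.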
PostGolgi ctrl = growth of the yeast control strain, post-Golgi counter-screen. efflux-deficient yeast background strain, growth absorbance A615, 16 h. inhibition, % at 10 µM. 98,000 tested, 5% active. AID 738
PostGolgi yeast = growth inhibition of a yeast mutant, post-Golgi transport screen. post-Golgi transport phenotypic cell assay. inhibition, % at 10 µM. 98,000 tested, 0.9% active;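 note: yeast cells grown in 1536-well plates; yeast grown about 18 h at 30C before absorbance read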
PLK1 kinase inh = inhibitors of human PLK1 kinase | P53350 | recombinant PLK1 kinase, TR-FRET peptide phosphorylation | inhibition, % at 10 µM | 97,000 tested, 0.53% active | AID 619;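 active = inhibition of 50% or more in the single-concentration screen; inactive = inhibition below 50%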;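 note: 0% = DMSO max control and 100% = H-89 dihydrochloride min control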
PLK1 PBD inh = Plk1 (human) PBD binding inhibition; P53350; Plk1 PBD phosphopeptide binding, fluorescence polarization; inhibition, %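 (tested at about 20 µM)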; 97,000 tested, 0.13% active; AID 693; in the data active = inhibition above about 34%, passing the limit was not always enough
The depositor's hits bear a star; · = not tested or not shown. An excerpt weighted towards active compounds, which were near 6.4% of everything screened. Cut-off read from the data, not from the text of the source, unless noted: active = inhibition above about 30%; inactive = the rest.

SMILES	EphB4 ephrin blk	Rev-RRE block	PostGolgi ctrl	PostGolgi yeast	PLK1 kinase inh	PLK1 PBD inh
Cn1cc(SCC(=O)Nc2nc3ccccc3s2)c2ccccc21	-4.6	5.9	63.9*	0.5	-2.6	2.5
O=C(c1cccc(F)c1)N1CCCC(C(=O)N2CCCC2)C1 (centres undefined)	-1.9	4.1	17.3	5.2	5.7	1.5
COCCn1c(CN2CC(C)CC(C)C2)nc2c1c(=O)n(C)c(=O)n2C (centres undefined)	-2.5	0.1	1.9	3.2	67.7*	5.7
COc1cc2c(cc1NC(=O)CSc1nnc(Cc3cccs3)n1Cc1ccco1)oc1ccccc12	8.2	1.7	33.0*	1.0	-5.7	-4.1
Cc1ccc(S(=O)(=O)N(CC(=O)O)Cc2ccccc2F)cc1	2.5	2.8	2.3	-7.3	-9.0	-14.1
Cn1c(=O)[nH]c(=O)c2[nH]c(N(Cc3ccccc3)Cc3ccccc3)nc21	0.5	12.6	-3.1	18.2	3.0	-20.2
CCC(CC)NC(=O)Cc1ccccc1[N+](=O)[O-]	9.7	1.9	-4.1	-11.3	-8.7	0.6
COc1ccc2cc(C#N)c(NC(C)C)nc2c1	-3.2	1.9	-2.5	21.9	20.6	-5.4
Cc1ccc(-n2c(C)cc(C(=S)N3CCOCC3)c2C)cc1C	-0.4	-0.8	0.3	6.8	-11.2	7.5
Cc1cc(O)c(/C=N/Nc2ccc(Cl)cc2)c(=O)o1	5.4	8.9	8.4	66.1*	-10.2	-5.9
CC(C)(C)n1nnnc1CN(Cc1cccnc1)Cc1ccccc1Cl	1.2	5.5	19.9	50.3*	-0.6	-4.4
Cc1cc(Br)cc2c(C(=O)Nc3c(C)n(C)n(-c4ccccc4)c3=O)cc(-c3cccs3)nc12	5.0	-2.5	38.9*	1.7	-8.3	-14.3
COc1ccccc1NC(=O)Cn1c(=O)n2nc(C)nc2c2ccccc21	-1.6	0.8	19.3	-10.4	3.0	8.6
Cn1cc(/C=N/n2cnc3sc4c(c3c2=O)CCCC4)c2ccccc21	-8.3	1.1	21.4	-0.8	0.7	-1.7
Cc1nnc(C)n1/N=C/c1cc(Br)ccc1O	-1.1	9.4	-1.2	3.4	-11.7	9.3
O=C(Nc1nnc(C(F)(F)F)s1)c1cccnc1	-0.1	6.4	0.5	4.0	-11.5	3.2
CCCCCCOC(=O)Sc1nc2ccccc2o1	6.9	20.2	9.3	33.7*	-8.9	11.4
O=C(NCc1ccco1)c1ccc(CN2CCOCC2)cc1	-6.5	4.6	3.1	-9.8	-19.4	-16.8
Cc1ccc(-c2cc(C(F)F)nc(NCC3CCCO3)n2)cc1 (centres undefined)	-6.1	10.0	32.0*	6.5	-10.1	-6.6
Cc1ccc(S(=O)(=O)N2CCC(C(=O)N3Cc4ccccc4C3)CC2)cc1	-0.1	9.9	37.4*	15.5	-9.6	8.3
Cc1ccc(C(C)C)c(OCCNC(=S)Nc2cccc3ccccc23)c1	-2.2	-2.0	0.8	-5.5	0.1	30.3
CCOC(=O)c1c(-c2ccc(C)o2)csc1NC(=O)CSc1ncn[nH]1	-0.2	8.1	33.9*	1.4	-0.8	-4.0
CCOC(=O)CN(C(=O)CSc1nnc2c(n1)[nH]c1ccc(F)cc12)c1ccccc1	-4.9	7.3	7.7	3.2	-4.4	-6.6
CCCS(=O)(=O)N1CCCC(C(=O)NCCCN(C)Cc2ccccc2)C1 (centres undefined)	2.0	-1.7	38.9*	5.0	42.4	-11.1
Fc1ccc(N2CCN(C(c3cccs3)c3nnnn3C3CCCC3)CC2)cc1 (centres undefined)	-3.0	6.4	35.7*	10.9	-1.5	9.5
SMILES	EphB4 ephrin blk	Rev-RRE block	PostGolgi ctrl	PostGolgi yeast	PLK1 kinase inh	PLK1 PBD inh
Cc1c(C(=O)NCCC2=CCCCC2)cccc1[N+](=O)[O-]	0.6	6.3	10.8	-2.6	-4.3	-33.9
CCCC1=[N+](CC)CCn2c(C)ccc21	-7.6	3.1	15.2	-6.8	-10.5	10.5
Cc1ccc2cccc(Oc3nnnn3-c3ccccc3)c2n1	0.5	0.1	30.0*	18.4	-5.6	-18.3
Cc1cccc(Nc2ncccc2C(=O)NCc2cccs2)c1C	2.5	14.4	33.9*	-7.5	-10.2	-13.7
Cc1ccc(S(=O)(=O)Nc2cc(C(=O)Nc3cc(C)cc(C)c3)ccc2Cl)cc1	3.5	3.9	36.8*	-1.2	-15.7	-5.0
Cn1c(=O)c2c(-c3ccccc3)n(C3CCCCC3)cc2n(C)c1=O	0.7	-2.0	-1.9	-21.9	13.4	-16.3
CC12CCC(C(=O)Nc3cccc4ccccc34)(C1Br)C2(C)C (centres undefined)	1.4	19.3	40.0*	-3.4	-9.1	-9.8
O=C(c1cnccn1)N1CCN(S(=O)(=O)c2ccc3ccccc3c2)CC1	-3.1	4.7	-3.8	15.1	-6.5	-4.1
Cc1ccccc1Nc1nc(N)nc(CSc2nnnn2-c2ccccc2)n1	-1.9	2.3	21.7	-1.3	-12.8	-31.1
C#CCOC(=O)c1ccc(-n2cncn2)nc1	-6.0	-4.8	2.6	-1.3	4.2	-1.5
O=C1CCCC2=C1C(c1ccsc1)CC(=O)N2c1nnc(SCc2ccccc2)s1 (centres undefined)	3.9	9.1	37.3*	4.3	-9.8	7.7
CC1=NCC(C)c2c1[nH]c1ccccc21 (centres undefined)	1.5	10.8	4.2	9.7	-14.4	-24.6
CC(c1ccccc1)C1CC(=O)N(C2CCCCC2)C1=O (centres undefined)	16.8*	11.0	-5.4	14.3	-7.8	-31.5
N/C(Cc1cccs1)=N\OC(=O)COc1ccc(Cl)cc1Cl	0.3	14.7	1.1	-1.1	-5.0	-3.6
Cc1csc(SCC(=O)Nc2nc3ccccc3s2)n1	2.5	4.0	12.2	-10.1	-3.3	8.4
Cc1ccc(-c2noc(CCCN3C(=O)c4ccccc4C3=O)n2)cc1	1.1	6.1	31.2*	8.5	-13.5	-9.4
COc1ccccc1Nc1ncnc2ccc(C)cc12	2.5	3.1	23.0	2.4	-6.5	-28.7
COc1c[nH]n(C2CCCCC2)c(=O)c1=O	2.2	7.1	11.9	-0.3	-1.8	-19.4
O=C(NCCSCc1ccc(Cl)cc1Cl)c1ccc(CN2CCOCC2)cc1	-0.7	4.0	31.1*	75.6*	-5.2	-26.1
Cc1ccc2nc3sc(C(=O)Nc4ccc(N5CCOCC5)cc4)c(N)c3cc2c1	1.1	8.7	-3.3	16.6	-8.6	-5.4
CCN(CC)S(=O)(=O)c1ccc(C(=O)OCn2nnc3ccccc3c2=O)cc1	5.8	17.5	78.0*	89.5*	-11.0	5.5
CCCCCC/C(C)=C1/SC(=S)NC1=O	2.1	0.9	55.0*	-2.8	-6.3	-24.1
CSc1nc2nccc(-c3ccc(Oc4ccccc4)cc3)n2n1	-0.8	9.3	32.7*	-1.1	7.5	12.1
COc1ccc(C2=CC(=O)OC3(CCCC3)O2)cc1	-1.9	2.7	13.9	4.7	-10.1	-18.1
CC1CC(C)CN(C(=O)c2ccc3c(c2)N(Cc2ccccc2)CCS3)C1 (centres undefined)	2.2	-0.4	74.8*	87.5*	-17.8	11.2

Screening data deposited in PubChem BioAssay by several laboratories.
